ChEMBL document CHEMBL3351368, “Biphenyl-4-carboxylic acid [2-(1H-indol-3-yl)-ethyl]-methylamide (CA224), a nonplanar analogue of fascaplysin, inhibits Cdk4 and tubulin polymerization: evaluation of in vitro and in vivo anticancer activity” (J Med Chem, 2014)
In brackets after ≈: the same amount, converted by molar mass. Activity calls are given as the source filed them. The calls are words filed in the database; no cut-off is given here.

Legend:
NCI-H358 [1] = assay: Cell cycle arrest in human NCI-H358 cells assessed as accumulation of cells at G2/M phase at IC50 concentration after 18 hrs by flow cytometry in presence of […] uM hydroxyurea for 18 hrs (reference value: 33%); format: functional
NCI-H358 [2] = assay: Induction of apoptosis in p53 null, […] human NCI-H358 cells assessed as fragmented nuclei/distrupted cell membrane at 1 to 10 uM by DAPI staining-based flow cytometry; details: TDE = time-dependent effect
[3] = Terminal half life in BALB/c mouse at 10 mg/kg, po; format: ADME, organism-based; set-up: dose 10 mg/kg, route oral; details: in vivo, read-out: beta t1/2 (converted)
In short: (§1)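 BALB/c mice given a single dose of 1.0 mg/kg IV or 10 mg/kg orally; plasma concentration followed over time and pharmacokinetic parameters derived from the time-concentration profile.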

Tubulin (Homo sapiens) = Tubulin (Homo sapiens) (UniProt P68371+Q9H4B7+P0DPH7+P68366+Q13509+Q71U36+P04350+Q3ZCM7+P07437+P68363+Q9BQE3+Q6PEY2+Q13885+Q9BVA1+Q9BUF5); assay: Inhibition of tubulin (unknown origin) polymerization assessed as decrease in Vmax measured at 25 uM by spectrophotometry
NCI-H1299 = assay: Cell cycle arrest in human NCI-H1299 cells assessed as accumulation of cells at S phase at IC50 concentration after 24 hrs by flow cytometry (reference value: 21%); format: functional
CYP3A4 = CYP3A4 (Homo sapiens, UniProt P08684); assay: Inhibition of human recombinant CYP3A4 at 10 uM; format: ADME
[4] = Cell cycle arrest in mouse BNL-CL2 cells assessed as accumulation of cells at G2/M phase at IC50 concentration after 48 hrs by flow cytometry (reference value: 23%); format: functional
In short: (§2)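 Normal (BNL CL2) and SV40 large T-antigen transformed (BNL SV A.8) mouse embryonic hepatic cells were treated at IC50 or IC70 concentration for 48 h. Analysis was by FACS, with apoptosis taken as % cells in the sub-G1 peak. Untreated cells served as control.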

LS174T [5] = assay: Reduction Cdk1 level in p53+, pRb+ human LS 174T cells at IC50 concentration after 24 hrs by Western blot analysis
A549 [6] = assay: Cell cycle arrest in human A549 cells assessed as accumulation of cells at G0/G1 phase at IC50 concentration after 24 hrs by flow cytometry (reference value: 49%); format: functional
[7] = Cell cycle arrest in mouse BNL-SVA.8 cells assessed as accumulation of cells at S phase at IC50 concentration after 48 hrs by flow cytometry (reference value: 23%); format: functional; in short: as §2
[8] = Maximum tolerated dose in ip dosed Swiss mouse assessed as body weight change treated for 5 days; format: ADME, organism-based; details: in vivo
In short: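 Swiss albino mice, 6 per group, are dosed intraperitoneally once daily for five days (Q1D x 5) at several doses. The formulation contains Tween 20. Body weight is tracked over a two-week study, and MTD is set as the dose giving >10% weight loss; a drop of >20% is rated highly significant.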

CDK9/cyclin T1 = CDK9/cyclin T1 (Homo sapiens, UniProt P50750); assay: Binding affinity to human CDK9/cyclinT1; format: protein-complex assay
MiaPaCa [9] = assay: Effect on phosphorylation of Cdk1 at Tyr15 in p53His273 mutant, pRb+ human MiaPaCa cells at IC50 concentration after 48 hrs by Western blot analysis; format: functional
A549 [10] = assay: Induction of apoptosis in p53+, pRb+ human A549 cells assessed as fragmented nuclei/distrupted cell membrane after 24 hrs by DAPI staining-based flow cytometry; format: functional
A549 [11] = assay: Induction of p21 level in p53+, pRb+ human A549 cells at IC50 concentration after 24 hrs by Western blot analysis
NCI-H460 = assay: Induction of apoptosis in p53+, pRb+ human NCI-H460 cells assessed as fragmented nuclei/distrupted cell membrane at 1 to 10 uM by DAPI staining-based flow cytometry; format: functional; details: TDE = time-dependent effect
[12] = AUC (0 to infinity) in BALB/c mouse at 1 mg/kg, iv; format: ADME, organism-based; set-up: time infinity, dose 1 mg/kg, route intravenous; details: plasma; in short: as §1
[13] = Cell cycle arrest in mouse BNL-SVA.8 cells assessed as accumulation of cells at G2/M phase at IC50 concentration after 48 hrs by flow cytometry (reference value: 13%); format: functional; in short: as §2
[14] = Antitumor activity against human HCT116 cells xenografted in SCID mouse assessed as inhibition of tumor growth at 100 mg/kg, ip relative to untreated control; format: functional; details: HCT-116, ip, route intraperitoneal
In short: (§3)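 SCID male mice, 18-25 g, 6-8 weeks old, received 6.6 × 10^6 HCT-116 cells subcutaneously on the dorsal side. Randomized into groups of 7 at 4-6 mm tumors (about 5 days), then dosed intraperitoneally for 9 consecutive days. Tumor size recorded every 2-5 days, weight = L×W²×0.5; %GI = 100 − %T/C. Body weight taken daily relative to start; Student t-test.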

Homo sapiens = species: Homo sapiens; assay: Inhibition of human PKA assessed as enzyme activity at 10 uM
CYP2D6 = CYP2D6 (Homo sapiens, UniProt P10635); assay: Inhibition of human recombinant CYP2D6 at 10 uM; format: ADME
[15] = molecular target: Protein kinase C alpha type (Homo sapiens) (UniProt P17252); assay: Inhibition of human PKCalpha assessed as enzyme activity at 10 uM
LS174T [16] = assay: Induction of p21 level in p53+, pRb+ human LS 174T cells at IC50 concentration after 24 hrs by Western blot analysis
Mus musculus = assay: Toxicity in human HCT116 cells xenografted in SCID mouse assessed as change in body weight at 100 mg/kg, ip relative to untreated control; format: organism-based, HCT-116; set-up: dose 100 mg/kg, route intraperitoneal; details: in vivo; in short: as §3
[17] = AUC (0 to t) in BALB/c mouse at 1 mg/kg, iv; format: ADME, organism-based; set-up: dose 1 mg/kg, route intravenous; details: plasma; in short: as §1
NCI-H358 [18] = assay: Induction of apoptosis in p53 null, […] human NCI-H358 cells assessed as fragmented nuclei/distrupted cell membrane after 24 hrs by DAPI staining-based flow cytometry
MiaPaCa [19] = assay: Effect on p53 level in p53His273 mutant, pRb+ human MiaPaCa cells at IC50 concentration after 48 hrs by Western blot analysis; format: functional
[20] = Solubility in water; format: physicochemical
[21] = Cmax in BALB/c mouse at 10 mg/kg, po; format: ADME, organism-based; set-up: dose 10 mg/kg, route oral; details: in vivo; in short: as §1
[22] = molecular target: Epidermal growth factor receptor (Homo sapiens) (UniProt P00533); assay: Inhibition of human EGFR assessed as enzyme activity at 10 uM
[23] = AUC (0 to infinity) in BALB/c mouse at 10 mg/kg, po; format: ADME, organism-based; set-up: time infinity, dose 10 mg/kg, route oral; details: plasma; in short: as §1
[24] = Cell cycle arrest in mouse BNL-SVA.8 cells assessed as accumulation of cells at G0/G1 phase at IC50 concentration after 48 hrs by flow cytometry (reference value: 64%); format: functional; in short: as §2

Chain of CYP2D6 (P10635 whole entry): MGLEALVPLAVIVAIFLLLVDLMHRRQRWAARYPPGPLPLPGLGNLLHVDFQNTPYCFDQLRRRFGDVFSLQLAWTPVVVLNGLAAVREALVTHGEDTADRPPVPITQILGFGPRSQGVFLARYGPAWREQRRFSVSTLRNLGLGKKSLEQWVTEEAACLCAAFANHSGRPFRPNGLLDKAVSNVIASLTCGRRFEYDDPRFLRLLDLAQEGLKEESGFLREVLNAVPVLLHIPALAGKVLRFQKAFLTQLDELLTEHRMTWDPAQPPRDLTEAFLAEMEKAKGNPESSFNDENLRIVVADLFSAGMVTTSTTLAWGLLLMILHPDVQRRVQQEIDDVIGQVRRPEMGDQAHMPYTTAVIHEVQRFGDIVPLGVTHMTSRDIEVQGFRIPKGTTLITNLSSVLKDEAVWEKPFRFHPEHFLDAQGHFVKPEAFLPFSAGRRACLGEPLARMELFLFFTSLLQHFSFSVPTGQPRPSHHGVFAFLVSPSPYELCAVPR
Chain of Epidermal growth factor receptor (Homo sapiens) (P00533 whole entry): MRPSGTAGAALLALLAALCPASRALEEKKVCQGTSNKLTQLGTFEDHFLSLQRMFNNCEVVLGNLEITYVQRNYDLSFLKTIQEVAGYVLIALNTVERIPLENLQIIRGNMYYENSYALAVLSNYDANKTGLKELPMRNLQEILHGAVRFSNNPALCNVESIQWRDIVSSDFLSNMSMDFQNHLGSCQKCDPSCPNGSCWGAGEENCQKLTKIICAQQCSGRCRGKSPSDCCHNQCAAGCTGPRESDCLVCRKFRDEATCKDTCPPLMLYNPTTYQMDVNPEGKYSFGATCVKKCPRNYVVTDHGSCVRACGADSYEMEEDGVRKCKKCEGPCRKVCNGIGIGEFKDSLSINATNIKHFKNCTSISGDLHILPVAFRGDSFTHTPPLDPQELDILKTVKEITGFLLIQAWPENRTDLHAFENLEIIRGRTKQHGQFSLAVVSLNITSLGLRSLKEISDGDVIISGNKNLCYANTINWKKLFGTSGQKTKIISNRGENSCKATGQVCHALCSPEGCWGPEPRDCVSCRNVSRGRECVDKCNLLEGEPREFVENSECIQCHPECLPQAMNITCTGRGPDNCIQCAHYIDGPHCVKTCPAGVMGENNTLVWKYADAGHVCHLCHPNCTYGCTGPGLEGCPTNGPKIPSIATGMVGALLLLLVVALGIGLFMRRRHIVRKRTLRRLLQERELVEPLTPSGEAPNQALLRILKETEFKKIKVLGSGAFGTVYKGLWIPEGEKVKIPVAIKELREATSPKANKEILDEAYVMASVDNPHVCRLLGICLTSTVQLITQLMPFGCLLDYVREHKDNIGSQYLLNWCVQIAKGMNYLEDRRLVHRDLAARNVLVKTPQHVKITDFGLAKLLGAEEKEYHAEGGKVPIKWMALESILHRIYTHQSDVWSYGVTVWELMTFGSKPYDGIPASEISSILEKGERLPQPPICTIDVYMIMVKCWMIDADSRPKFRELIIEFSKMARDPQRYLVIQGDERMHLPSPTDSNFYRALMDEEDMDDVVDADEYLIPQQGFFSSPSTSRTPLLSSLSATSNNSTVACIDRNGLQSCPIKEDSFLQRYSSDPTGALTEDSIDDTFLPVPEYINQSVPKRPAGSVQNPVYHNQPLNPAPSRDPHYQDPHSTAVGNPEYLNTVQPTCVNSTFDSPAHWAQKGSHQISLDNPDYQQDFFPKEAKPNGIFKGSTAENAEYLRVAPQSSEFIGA
Chain of CDK9/cyclin T1 (O60563 whole entry): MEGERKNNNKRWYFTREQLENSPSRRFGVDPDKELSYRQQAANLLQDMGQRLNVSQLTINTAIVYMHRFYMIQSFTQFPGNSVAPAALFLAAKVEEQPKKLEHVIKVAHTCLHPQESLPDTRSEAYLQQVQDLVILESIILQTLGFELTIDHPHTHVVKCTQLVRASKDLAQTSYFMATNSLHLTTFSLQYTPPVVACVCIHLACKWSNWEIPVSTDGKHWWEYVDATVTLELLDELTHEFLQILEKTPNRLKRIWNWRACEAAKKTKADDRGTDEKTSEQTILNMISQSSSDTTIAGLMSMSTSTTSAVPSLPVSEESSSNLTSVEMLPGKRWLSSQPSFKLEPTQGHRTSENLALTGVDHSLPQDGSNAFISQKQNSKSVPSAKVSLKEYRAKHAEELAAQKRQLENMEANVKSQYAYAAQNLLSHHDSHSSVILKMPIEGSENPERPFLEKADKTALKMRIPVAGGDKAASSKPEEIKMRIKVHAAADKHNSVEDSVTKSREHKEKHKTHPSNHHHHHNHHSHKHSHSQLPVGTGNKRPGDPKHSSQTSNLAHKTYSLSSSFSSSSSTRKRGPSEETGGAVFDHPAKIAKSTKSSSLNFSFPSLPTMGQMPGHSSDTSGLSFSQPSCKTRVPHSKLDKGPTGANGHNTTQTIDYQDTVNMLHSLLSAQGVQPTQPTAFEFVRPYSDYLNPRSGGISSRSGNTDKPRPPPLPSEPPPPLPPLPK
Chain of CDK9/cyclin T1 (P50750 whole entry): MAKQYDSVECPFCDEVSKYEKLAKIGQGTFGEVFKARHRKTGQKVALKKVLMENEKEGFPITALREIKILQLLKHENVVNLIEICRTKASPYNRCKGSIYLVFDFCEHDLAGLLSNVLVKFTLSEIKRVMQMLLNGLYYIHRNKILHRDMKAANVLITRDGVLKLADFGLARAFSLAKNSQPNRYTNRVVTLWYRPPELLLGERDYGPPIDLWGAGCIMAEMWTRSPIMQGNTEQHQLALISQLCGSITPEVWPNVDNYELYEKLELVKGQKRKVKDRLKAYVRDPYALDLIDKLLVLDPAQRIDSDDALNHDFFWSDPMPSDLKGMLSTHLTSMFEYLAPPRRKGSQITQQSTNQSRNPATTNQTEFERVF
Chain of CYP3A4 (P08684 whole entry): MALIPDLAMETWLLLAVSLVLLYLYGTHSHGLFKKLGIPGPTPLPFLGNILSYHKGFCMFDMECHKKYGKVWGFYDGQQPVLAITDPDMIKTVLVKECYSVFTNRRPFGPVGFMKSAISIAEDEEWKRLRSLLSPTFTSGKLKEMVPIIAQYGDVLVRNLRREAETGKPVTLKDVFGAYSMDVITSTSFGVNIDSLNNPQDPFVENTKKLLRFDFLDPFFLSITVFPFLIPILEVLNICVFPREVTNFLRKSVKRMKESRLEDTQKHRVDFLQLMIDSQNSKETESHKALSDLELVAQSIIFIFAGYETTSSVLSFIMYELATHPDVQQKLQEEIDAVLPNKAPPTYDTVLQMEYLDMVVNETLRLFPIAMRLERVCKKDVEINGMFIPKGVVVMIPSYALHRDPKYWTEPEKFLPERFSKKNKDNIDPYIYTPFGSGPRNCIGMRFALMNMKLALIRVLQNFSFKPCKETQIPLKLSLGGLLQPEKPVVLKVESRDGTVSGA

For CN(CCc1c[nH]c2ccccc12)C(=O)c1ccc(-c2ccccc2)cc1, the Activity (NCI-H358 [1]) was 72%, the Activity (NCI-H358 [2]) was “tde” and the half-life [3] was 1.16 h. The Activity (milli optical density/minute) (Tubulin (Homo sapiens)) was 0.4, the Activity (NCI-H1299) was 10% and the inhibition at 10 µM (CYP3A4) was 50%. For the same molecule, the Activity [4] was 54%, the inhibition (LS174T [5]) was “Active” and the Activity (A549 [6]) was 3%. For the same molecule, the Activity [7] was 21%, the MTD at 120 h [8] was 1000 mg/kg and the IC50 (CDK9/cyclin T1) was over 1000 µM. For the same molecule, the Activity (MiaPaCa [9]) was “inactive”, the Activity (A549 [10]) was “Dose-dependent effect” and the Activity (A549 [11]) was “Active”. The Activity (NCI-H460) was “tde”, the AUC(0-inf) [12] was 189 ng·h/mL and the Activity [13] was 14%. The inhibition in vivo at 100 mg/kg [14] was 80%, the inhibition (Homo sapiens) was “inactive” and the inhibition at 10 µM (CYP2D6) was 14%. For the same molecule, the inhibition [15] was “inactive”, the Activity (LS174T [16]) was “Active” and the Activity (Mus musculus) was “<= 10%”. The AUC(0-t) [17] was 187 ng·h/mL, the Activity (NCI-H358 [18]) was “Dose-dependent effect” and the Activity (MiaPaCa [19]) was “inactive”. For the same molecule, the solubility [20] was 80 µg/mL (≈ 226 µM), the Cmax [21] was 190 ng/mL and the inhibition [22] was “inactive”. It also gave an AUC(0-inf) [23] of 182 ng·h/mL and an Activity [24] of 31%.
